As usually defined, the IC50 is the midpoint of a concentration-inhibition curve.

The record followed here is ChEMBL document CHEMBL6177916, “Synthesis, in silico and bio-evaluation studies of new isothiocyanate derivatives with respect to COX inhibition and H2S release profiles” (RSC Med Chem, 2025).

Structures are written as SMILES. The source made the active and inactive calls. The rule behind the calls is not given here.

For test [1], the system named is RAW264.7. Put plainly: Cytotoxicity against mouse RAW264.7 cells assessed as cell viability at 10 to 20 uM measured after 24 hrs by MTT assay. It counts as functional, cell-based. Particulars: dose 10-20 µM. An outline of the steps:
(§1)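 RAW 264.7 murine macrophages were seeded at 4 × 10^5 cells per mL and grown 24 h at 37 °C. They were then stimulated with 1 μg mL−1 LPS, with or without compound (DMSO-dissolved) at 10 and 20 μM, for 24 h. MTT was added for 2 h, formazan was dissolved in DMSO, and A570/620 was read. Controls were no inhibitor/no LPS and LPS alone, with comparisons made against LPS alone. Data are ≥3 biological replicates, mean ± SEM, one-way ANOVA with Dunnett.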

The subject of test [2] is RAW264.7. Kind of test: Antiinflammatory activity against LPS induced mouse RAW264.7 cells assessed as decrease in cell viability at 10 to 20 uM relative to control. It counts as functional. Particulars: dose 10-20 µM. An outline of the steps: as §1
Test [3] in a line: Induction of H2S release in PBS at pH 7.4 at 100 uM measured over 4 hrs by microplate reader based analysis. It counts as functional. An outline of the steps:
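Compounds (DMSO-dissolved) were diluted to 100 μM final in phosphate buffer, pH 7.4, containing 1 mM L-cysteine. This was combined with a detection mix of N,N-dimethyl-1,4-phenylenediamine sulfate (20 mM) plus 1% w/v Zn(OAc)2, reacted with 30 mM FeCl3. A670 was read every 5 min until no meaningful increase was seen.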

The target in test [4] is T1, Prostaglandin G/H synthase 2 (Homo sapiens, UniProt P35354).
T1 sequence (P35354 whole entry): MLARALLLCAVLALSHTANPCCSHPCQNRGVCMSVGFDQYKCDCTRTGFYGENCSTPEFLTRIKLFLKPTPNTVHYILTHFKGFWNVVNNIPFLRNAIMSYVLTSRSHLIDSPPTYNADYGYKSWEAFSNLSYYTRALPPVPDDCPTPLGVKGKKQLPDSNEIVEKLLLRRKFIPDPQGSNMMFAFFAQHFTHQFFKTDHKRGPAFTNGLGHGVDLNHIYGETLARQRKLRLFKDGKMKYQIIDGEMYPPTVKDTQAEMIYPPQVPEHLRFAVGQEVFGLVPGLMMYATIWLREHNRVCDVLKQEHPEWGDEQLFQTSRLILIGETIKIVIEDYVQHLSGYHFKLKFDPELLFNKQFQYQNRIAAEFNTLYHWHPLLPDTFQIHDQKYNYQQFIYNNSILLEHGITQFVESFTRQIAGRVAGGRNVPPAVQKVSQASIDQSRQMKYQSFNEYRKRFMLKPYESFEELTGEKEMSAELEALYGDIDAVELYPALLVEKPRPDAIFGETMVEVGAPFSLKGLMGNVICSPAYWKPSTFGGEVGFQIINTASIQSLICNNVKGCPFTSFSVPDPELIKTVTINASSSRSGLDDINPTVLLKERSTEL
Put plainly: Inhibition of human recombinant COX-2 using arachidonic acid as substrate at 10 uM preincubated for 10 mins followed by substrate addition and measured after 30 secs.

Consider `OCCc1ccc(N=C=S)cc1`, for which the outcome in the test with RAW264.7 [1] was inactive. Moreover, the Activity is below 80% with RAW264.7 [2] and 36.8 µM in test [3].

For `N#Cc1cc(CCO)ccc1N=C=S`, the result in the test on RAW264.7 [1] was inactive. Moreover, the results for the Activity (with RAW264.7 [2]; in test [3]) were below 80% and 35.7 µM, respectively.

With `OCCc1ccc(N=C=S)c(Br)c1`, the result with RAW264.7 [1] was inactive. Also, the Activity in the test with RAW264.7 [2] was below 80%; in test [3], 35.5 µM.

As to `O=C(OCCc1ccc(N=C=S)cc1)c1ccccc1`, the result in the test with RAW264.7 [1] was inactive. The figures for the Activity (in the test with RAW264.7 [2]; in test [3]) were below 80% and 11.3 µM, respectively.

Consider `CC(C)CC(=O)OCCc1ccc(N=C=S)cc1`, for which the outcome with RAW264.7 [1] was inactive. The same compound came in with an Activity in test [3] of 11.7 µM.

With `O=C(OCCc1ccc(N=C=S)cc1)c1ccc([N+](=O)[O-])cc1`, the result with RAW264.7 [1] was inactive. The figures for the Activity (in the test with RAW264.7 [2]; in test [3]) were below 80% and 11.5 µM, respectively.

Turning to `C[S+]([O-])CCCCN=C=S` (configuration not stated) [SULFORAPHANE], the IC50 in test [4] was 6.35 µM. The compound further came in with an Activity in test [3] of 43.5 µM.

As for `O=C(OCCc1ccc(N=C=S)cc1)c1ccc(F)cc1`, the Activity in test [3] turned out to be 10.9 µM.

Take `COc1ccc(C(=O)OCCc2ccc(N=C=S)cc2)cc1`: the outcome in the test on RAW264.7 [1] was inactive. This compound registered an Activity in test [3] of 11.2 µM.
